Measured values taken from PubChem BioAssay AID624467 (The Scripps Research Institute Molecular Screening Center, 2012).
Hit rate of the full screen: of about 360,000 compounds, about 3,600 (1%) were called active.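 Rule for the calls: active = activation above the mean activation of all test compounds in the run plus 3 SD (cut at about 38% in these data); inactive = the rest.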 The list comes from a sample in which actives are over-represented; it also holds similar structures and randomly drawn compounds.

Target: Trace amine-associated receptor 1 (Homo sapiens) (UniProt Q96RJ0)
Sequence (Q96RJ0 whole entry, looked up): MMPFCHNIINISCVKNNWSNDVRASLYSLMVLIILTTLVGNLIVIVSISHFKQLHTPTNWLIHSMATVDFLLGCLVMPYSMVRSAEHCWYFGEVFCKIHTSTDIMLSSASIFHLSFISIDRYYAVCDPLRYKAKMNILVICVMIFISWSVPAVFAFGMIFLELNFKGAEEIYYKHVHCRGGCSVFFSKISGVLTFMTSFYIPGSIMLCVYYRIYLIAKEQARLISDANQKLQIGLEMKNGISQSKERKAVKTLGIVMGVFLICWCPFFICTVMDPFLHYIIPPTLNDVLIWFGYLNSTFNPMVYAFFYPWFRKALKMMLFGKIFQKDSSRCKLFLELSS
Assay: activators of TAAR1 calcium mobilization – Fluo-8 calcium fluorescence, CHO RD-HGA16 cells, primary screen (AID 624467)
Details: CHO RD-HGA16 TAAR1, Fluo-8 calcium fluorescence; at 3 µM; stronger effect = higher value; vehicle wells 0%, saturating PEA agonist 100%
How it was run: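 Repeats: no replicates (n 1) | Material: CHO-derived RD-HGA16 cells with stable Gα16 and human TAAR1 | Technique: Kinetic Fluo-8 calcium fluorescence | Schedule: 17-24 h seeding, 75 min 37 °C dye, 30 min RT | Evaluation: % activation from peak over basal fluorescence ratio, DMSO-to-PEA scaled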

| SMILES | activation |
| --- | --- |
| CCCOc1ccc(F)cc1-c1cc(C(=O)NCc2ccc(F)cc2)[nH]n1 | 3.61% (inactive) |
| O=C(NC1CC1)C1=C[C@H](c2c[nH]c3ccccc23)C[C@H](OCc2ccc(CO)cc2)O1 | 5.4% (inactive) |
| NC(c1csc(NC(=O)Nc2ccccc2Oc2ccccc2)n1)c1ccccc1Cl (stereo not given) | 13.7% (inactive) |
| CCOc1ccc(Br)cc1CSC(=N)N | 70.5% (active) |
| CCC1CCCCN1C(=S)NC(=O)c1ccco1 (stereo not given) | 4.61% (inactive) |
| Cc1cccc(N(C(=O)c2ccc(CN3CCOCC3)o2)C(C(=O)NC2CCCCC2)c2ccc(F)cc2)c1 (stereo not given) | 0.09% (inactive) |
| CC(=O)c1ccc(N2CCN(C(=O)c3ccc(Cl)c(S(=O)(=O)NC4CC4)c3)CC2)c(F)c1 | 5.24% (inactive) |
| C[C@H](O)[C@@H]1C(=O)N2CCc3c([nH]c4ccccc34)[C@@H]2C[C@@H]1N(C)C(=O)Nc1ccc(F)cc1 | 9.88% (inactive) |
| CCN(CC)c1ccc2oc(=O)c(C)nc2c1 | 81% (active) |
| CC(C)c1ccc(S(=O)(=O)NC2CCCC2)cc1 | 1.12% (inactive) |
| Cc1ccc2oc(=O)ccc2c1 | 0.04% (inactive) |
| CC(=O)NC(=S)NNC(=O)c1ccc(Br)cc1 | 6.34% (inactive) |
| c1ccc(-c2csc(N3CCc4ccccc4C3)n2)cc1 | 73% (active) |
| CCCCNC(=S)N/N=C1\CCCCc2ccccc21 | -2.14% (inactive) |
| O=C(NCc1ccc(F)cc1)C1CCC(CNc2c(N3CCOCC3)c(=O)c2=O)CC1 (stereo not given) | 0.31% (inactive) |
| CN(C)C(CNC(=O)c1cccc(S(=O)(=O)Nc2ccc(Br)cc2)c1)c1ccco1 (stereo not given) | 16.7% (inactive) |
| OC(CNCCc1ccc(Cl)cc1Cl)COc1ccccc1 (stereo not given) | 86% (active) |
| Brc1cnc2ccccc2c1N1CCCCC1 | 5.6% (inactive) |
| Brc1ccc(COCCc2cn(Cc3ccccc3)c3ccccc23)cc1 | 0.28% (inactive) |
| COC(=O)[C@]12C[C@H](CC(=O)NCCCCc3ccccc3)C(=O)N(Cc3ccc4c(c3)OCO4)C1=C[C@H](C(C)(C)C)O[C@@H]2C | 5.91% (inactive) |
| COC(=O)c1ccccc1NC(=O)CN(Cc1ccc(Cl)cc1)S(C)(=O)=O | 8.09% (inactive) |
| C=CCNC(=O)COc1coc(CN2CCN(Cc3ccccc3)CC2)cc1=O | 2.55% (inactive) |
| COc1ccc2c(c1)OC(O)(C(F)(F)C(F)F)CC2=O (stereo not given) | 56.3% (active) |
| O=C1NC[C@H](CCCCN2C[C@H](Cc3ccc(O)cc3)N(CC3CCCCC3)C(=O)C2=O)N(CCc2ccccc2)C1=O | -0.06% (inactive) |
| COc1cccc(CNC(=O)[C@H]2CCCN2C(=O)[C@H]2CCCN2C(=O)c2cc(F)cc(F)c2)c1 | 2.08% (inactive) |
